Legend:
ACHN = assay: Growth inhibition of human ACHN cells after 48 hrs; type: functional; settings: for TGI: read-out: pTGI (converted)
How it was run: (§1)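 NCI-60 human tumour cell line panel screen run at the US National Cancer Institute under its standard cytotoxicity protocol. It covers leukaemia, NSCLC, colon, CNS, melanoma, ovarian, renal, prostate and breast lines. An initial single-dose test was followed by five-dose testing with 48 h compound exposure.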

[1] = Growth inhibition of human SF539 cells after 48 hrs; type: functional; settings: SF-539, 48 h; for CC50: read-out: pLC50 (the source's name) (converted); for TGI: read-out: pTGI (converted); how it was run: as §1
NCI-H522 = assay: Growth inhibition of human NCI-H522 cells after 48 hrs; type: functional; settings: NCI-H522, 48 h; for CC50: read-out: pLC50 (the source's name) (converted); for TGI: read-out: pTGI (converted); how it was run: as §1
[2] = Growth inhibition of human HCC2998 cells after 48 hrs; type: functional; settings: HCC 2998, 48 h; for CC50: read-out: pLC50 (the source's name) (converted); for TGI: read-out: pTGI (converted); how it was run: as §1
A498 = assay: Growth inhibition of human A498 cells after 48 hrs; type: functional; settings: A498, 48 h; for TGI: read-out: pTGI (converted); how it was run: as §1
SK-OV-3 = assay: Growth inhibition of human SKOV3 cells after 48 hrs; type: functional; settings: SK-OV-3, 48 h; for CC50: read-out: pLC50 (the source's name) (converted); for TGI: read-out: pTGI (converted)
How it was run: (§2)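 Run by the NCI 58-cell-line screen under its standard cytotoxicity protocol. Compounds were first tested at a single dose, then at five doses. Cells were exposed to compound for 48 h.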

[3] = Growth inhibition of human SF295 cells after 48 hrs; type: functional; settings: SF-295, 48 h; for CC50: read-out: pLC50 (the source's name) (converted); how it was run: as §1
HT-29 = assay: Growth inhibition of human HT-29 cells after 48 hrs; type: functional; settings: HT-29, 48 h; for CC50: read-out: pLC50 (the source's name) (converted); for TGI: read-out: pTGI (converted); how it was run: as §1
[4] = Growth inhibition of human EKVX cells after 48 hrs; type: functional; settings: for CC50: read-out: pLC50 (the source's name) (converted); for TGI: read-out: pTGI (converted); how it was run: as §1
SNB-75 = assay: Growth inhibition of human SNB75 cells after 48 hrs; type: functional; settings: SNB-75, 48 h; for CC50: read-out: pLC50 (the source's name) (converted); for TGI: read-out: pTGI (converted); how it was run: as §2
Candida albicans = assay: Antimicrobial activity against Candida albicans assessed as inhibition at 20 ug/6 mm disk after 1 to 2 days by agar diffusion assay; type: functional
How it was run: (§3)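 Standard agar diffusion: 6-mm paper disks loaded with 20 µg of compound were placed on inoculated plates. Inhibition-zone diameter (mm) was read after 1 and 2 days of growth.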

[5] = Growth inhibition of human OVCAR3 cells after 48 hrs; type: functional; settings: OVCAR-3, 48 h; for CC50: read-out: pLC50 (the source's name) (converted); for TGI: read-out: pTGI (converted); how it was run: as §1
T47D = assay: Growth inhibition of human T47D cells after 48 hrs; type: functional; settings: for TGI: read-out: pTGI (converted); how it was run: as §2
Malme-3M = assay: Growth inhibition of human MALME-3M cells after 48 hrs; type: functional; settings: for CC50: read-out: pLC50 (the source's name) (converted); for TGI: read-out: pTGI (converted); how it was run: as §1
[6] = Growth inhibition of human OVCAR4 cells after 48 hrs; type: functional; settings: OVCAR-4, 48 h; for TGI: read-out: pTGI (converted); how it was run: as §1
NCI-H226 = assay: Growth inhibition of human NCI-H226 cells after 48 hrs; type: functional; settings: NCI-H226, 48 h; for TGI: read-out: pTGI (converted); how it was run: as §1
[7] = Growth inhibition of human HOP92 cells after 48 hrs; type: functional; settings: HOP-92, 48 h; for CC50: read-out: pLC50 (the source's name) (converted); for TGI: read-out: pTGI (converted); how it was run: as §1
[8] = Growth inhibition of human NCI-ADR-RES cells after 48 hrs; type: functional; settings: for TGI: read-out: pTGI (converted); how it was run: as §1
786-0 = assay: Growth inhibition of human 786-0 cells after 48 hrs; type: functional; settings: 786-0, 48 h; for TGI: read-out: pTGI (converted); how it was run: as §1
SK-MEL-5 = assay: Growth inhibition of human SK-MEL-5 cells after 48 hrs; type: functional; settings: SK-MEL-5, 48 h; for CC50: read-out: pLC50 (the source's name) (converted); for TGI: read-out: pTGI (converted); how it was run: as §2
A-431 = assay: Cytotoxicity against human A431 cells assessed as cell viability after 24 hrs incubation by MTT assay; type: functional, cell-based; settings: A-431, 24 h
How it was run: (§4)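 Cell lines came from DSMZ; primary human fibroblasts served as non-cancer controls. Cells were grown in medium with 10% FCS, seeded at 50,000 cells/ml, and grown 2 days at 37 °C, 10% CO2. Serial dilutions were then added for 24 h. MTT (final 0.5 mg/ml) was added for 2 h. Formazan was pelleted, PBS-washed, dissolved in isopropanol/0.4% HCl and read at 590 nm. Two parallel experiments were run. IC50 was taken as the concentration giving 50% of untreated-control absorbance.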

[9] = Growth inhibition of human Hs 578T cells after 48 hrs; type: functional; how it was run: as §1
Staphylococcus aureus = assay: Antimicrobial activity against Staphylococcus aureus assessed as inhibition at 20 ug/6 mm disk after 1 to 2 days by agar diffusion assay; type: functional; how it was run: as §3
IGROV-1 = assay: Growth inhibition of human IGROV1 cells after 48 hrs; type: functional; settings: IGROV-1, 48 h; for CC50: read-out: pLC50 (the source's name) (converted); for TGI: read-out: pTGI (converted); how it was run: as §1
[10] = Growth inhibition of human BT549 cells after 48 hrs; type: functional; settings: BT-549, 48 h; how it was run: as §1
SNB-19 = assay: Growth inhibition of human SNB19 cells after 48 hrs; type: functional; settings: SNB-19, 48 h; for CC50: read-out: pLC50 (the source's name) (converted); how it was run: as §2
[11] = Cytotoxicity against human fibroblasts assessed as cell viability after 24 hrs incubation by MTT assay; type: cell-based; settings: Fibroblast; how it was run: as §4
K562 = assay: Growth inhibition of human K562 cells after 48 hrs; type: functional; settings: K562, 48 h; for CC50: read-out: pLC50 (the source's name) (converted); for TGI: read-out: pTGI (converted); how it was run: as §1
[12] = Octanol-water partition coefficient, log P of the compound by HPLC analysis; type: physicochemical
How it was run: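 Lipophilicity was measured by reversed-phase HPLC on a Nucleosil C18 column with isocratic water/methanol (3:1) at 0.5 ml/min and UV detection at 230 and 245 nm. Dead time was set with thiourea (t0 0.728 min). Retention factor was k = (tR − t0)/t0, and log P came from a calibration against at least six reference compounds.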

TK-10 = assay: Growth inhibition of human TK10 cells after 48 hrs; type: functional; settings: TK-10, 48 h; for TGI: read-out: pTGI (converted); how it was run: as §2
[13] = Growth inhibition of human RXF393 cells after 48 hrs; type: functional; settings: RXF 393, 48 h; how it was run: as §1
[14] = Growth inhibition of human LOXIMVI cells after 48 hrs; type: functional; settings: LOX IMVI; how it was run: as §1

## COc1ccc(N(CC(=O)NCCC[Te]c2ccccc2)C(=O)CCSC2=C(C)C(=O)c3ccccc3C2=O)cc1
ACHN
  GI50: 1.35 µM
  LC50: 6.76 µM
  TGI: 3.02 µM
[1]
  GI50: 2.14 µM
  CC50: 7.08 µM
  TGI: 3.89 µM
NCI-H522
  GI50: 1.07 µM
  CC50: > 100 µM
  TGI: 3.39 µM
[2]
  GI50: 1.23 µM
  CC50: 9.33 µM
  TGI: 3.39 µM
A498
  GI50: 1.35 µM
  TGI: 3.24 µM
SK-OV-3
  GI50: 1.86 µM
  CC50: 8.71 µM
  TGI: 3.98 µM
[3]
  CC50: > 100 µM
HT-29
  GI50: 1.62 µM
  CC50: 50.1 µM
  TGI: 4.9 µM
[4]
  GI50: 0.38 µM
  CC50: > 100 µM
  TGI: 3.31 µM
SNB-75
  GI50: 1.82 µM
  CC50: 45.7 µM
  TGI: 6.92 µM
Candida albicans
  diameter of the inhibition zone (DIZ): 0 mm
[5]
  GI50: 1.17 µM
  CC50: 5.62 µM
  TGI: 2.04 µM
T47D
  GI50: 1.55 µM
  TGI: 3.55 µM
Malme-3M
  GI50: 2.24 µM
  CC50: 8.32 µM
  TGI: 4.37 µM
[6]
  GI50: 2.63 µM
  LC50: 31.6 µM
  TGI: 10.2 µM
NCI-H226
  GI50: 1.62 µM
  TGI: 3.63 µM
[7]
  GI50: 1.45 µM
  CC50: 13.2 µM
  TGI: 3.98 µM
[8]
  GI50: 0.955 µM
  LC50: 41.7 µM
  TGI: 5.01 µM
786-0
  GI50: 2.09 µM
  LC50: 8.91 µM
  TGI: 4.37 µM
SK-MEL-5
  GI50: 1.62 µM
  CC50: 5.75 µM
  TGI: 3.09 µM
A-431
  IC50: 1 µM
[9]
  GI50: 1.78 µM
  LC50: > 100 µM
Staphylococcus aureus
  diameter of the inhibition zone (DIZ): 11 mm
IGROV-1
  GI50: 0.776 µM
  CC50: 5.37 µM
  TGI: 2.19 µM
[10]
  LC50 (concentration killing 50% of cells): 16.6 µM
SNB-19
  CC50: 56.2 µM
[11]
  IC50: 4 µM
K562
  GI50: 1.95 µM
  CC50: > 100 µM
  TGI: 5.13 µM
[12]
  logP: 1.97
TK-10
  GI50: 2.82 µM
  LC50: 28.8 µM
  TGI: 6.92 µM
[13]
  GI50: 1.86 µM
  LC50: 7.94 µM
[13]; read-out: pTGI (converted)
  TGI: 3.8 µM

## COc1ccc(N(CC(=O)NCCC[Te]c2ccccc2)C(=O)CNC(=O)OC(C)(C)C)cc1
ACHN
  GI50: 1.55 µM
  LC50: > 100 µM
  TGI: 8.71 µM
[1]
  GI50: 2.14 µM
  CC50: 15.8 µM
  TGI: 4.79 µM
NCI-H522
  GI50: 2.57 µM
  CC50: 56.2 µM
  TGI: 10.5 µM
[2]
  GI50: 2.57 µM
  CC50: 27.5 µM
  TGI: 6.61 µM
A498
  GI50: 2.29 µM
  LC50: 33.9 µM
  TGI: 5.37 µM
SK-OV-3
  GI50: 2.34 µM
  CC50: 10 µM
  TGI: 4.79 µM
[3]
  GI50: 1.29 µM
  CC50: > 100 µM
[3]; read-out: pTGI (converted)
  TGI: 4.07 µM
HT-29
  GI50: 3.8 µM
  CC50: > 100 µM
  TGI: 13.8 µM
[4]
  GI50: 0.324 µM
  CC50: > 100 µM
  TGI: 2.34 µM
SNB-75
  GI50: 6.61 µM
  CC50: 36.3 µM
  TGI: 7.41 µM
Candida albicans
  diameter of the inhibition zone (DIZ): 0 mm
[5]
  GI50: 3.02 µM
  CC50: 100 µM
  TGI: 7.94 µM
T47D
  GI50: 11.2 µM
  LC50: > 100 µM
  TGI: 40.7 µM
Malme-3M
  GI50: 15.8 µM
  CC50: 69.2 µM
  TGI: 33.1 µM
[6]
  GI50: 22.4 µM
  LC50: > 100 µM
  TGI: > 100 µM
NCI-H226
  GI50: 2.29 µM
  TGI: 5.37 µM
NCI-H226; read-out: pLC50 (the source's name) (converted)
  CC50: 79.4 µM
[7]
  GI50: 2.95 µM
  CC50: 66.1 µM
  TGI: 4.9 µM
[8]
  GI50: 2.88 µM
  LC50: > 100 µM
  TGI: 7.24 µM
786-0
  GI50: 3.72 µM
  LC50: 56.2 µM
  TGI: 12.9 µM
SK-MEL-5
  GI50: 3.16 µM
  CC50: 34.7 µM
  TGI: 9.12 µM
A-431
  IC50: 5 µM
[9]
  GI50: 2.75 µM
  LC50: > 100 µM
[9]; read-out: pTGI (converted)
  TGI: 7.24 µM
[14]
  GI50: 2.34 µM
  LC50: 34.7 µM
[14]; read-out: pTGI (converted)
  TGI: 5.75 µM
Staphylococcus aureus
  diameter of the inhibition zone (DIZ): 10 mm
IGROV-1
  GI50: 2.24 µM
  CC50: 25.7 µM
  TGI: 5.37 µM
[10]
  GI50: 1.7 µM
  LC50 (concentration killing 50% of cells): > 100 µM
[10]; read-out: pTGI (converted)
  TGI: 4.9 µM
SNB-19
  GI50: 8.71 µM
  CC50: > 100 µM
SNB-19; read-out: pTGI (converted)
  TGI: 9.55 µM
[11]
  IC50: 25 µM
K562
  GI50: 5.5 µM
  CC50: > 100 µM
  TGI: > 100 µM
[12]
  logP: 4.2
TK-10
  GI50: 3.89 µM
  LC50: 100 µM
  TGI: 10.7 µM

From ChEMBL document CHEMBL3351600, “Sulfur, selenium and tellurium pseudopeptides: synthesis and biological evaluation” (Bioorg Med Chem, 2014)
